The source of these data is ChEMBL document CHEMBL1131041 (J Med Chem, 1998).

The species named for test [1] is Cavia porcellus. Kind of test: (§1) Partial agonist activity expressed as inhibition of contraction of guinea pig ileal longitudinal muscle myenteric plexus (GPI) at 1 uM conc. In kind it is functional, organism-based. The note with it: Muscle tissue. In a few lines: (§2)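 Agonist action on electrically driven tissues at 37 °C: GPI (1 g tension, 0.4-ms pulses) and Mg-free MVD (0.5 g, 2-ms pulses), 0.1 Hz. Percent inhibition of contraction height read 10 min after 1 μM compound; for stronger agonists, IC50 from concentration–response curves (2–4 tissues, nonlinear least squares). Selectivity = GPI IC50/MVD IC50.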

Test [2] concerns the target Delta-type opioid receptor (Mus musculus, UniProt P32300). Put plainly: (§3) Partial agonist activity expressed as inhibition of contraction of mouse vas deferens (MVD) smooth muscle at 1 uM conc. Format: functional, tissue-based, Muscle tissue. Summed up:
as §2

The target of test [3] is Delta-type opioid receptor (Mus musculus) (UniProt P32300). Kind of test: Displacement of DPDPE from Opioid receptor delta 1 of mouse vas deferens (MVD)smooth muscle. Summed up:
(§4)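 Mouse vas deferens (male ICR, 25–40 g) in Mg-free oxygenated Krebs at 37 °C, 0.5 g tension; transmural 0.1 Hz, 2-ms pulses, supramaximal voltage. Control DPDPE curve first; then 1 μM compound 30 min, 30 min wash, cumulative DPDPE curve (3-min steps) repeated. IC50 ratio = shifted/control IC50; Ke = [antagonist]/(ratio − 1); n ≥ 3.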

The target in test [4] is T1, Kappa-type opioid receptor (Cavia porcellus, UniProt P41144). Put plainly: Displacement of [125I]OXY from Opioid receptor kappa 2b of guinea pig brain membranes (pretreated with BIT(mu) and FIT(delta) and in the presence of (-)U50,488). In a few lines: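 Guinea pig brain membranes depleted of μ/δ sites by BIT and FIT, labelled with 0.01 nM [125I]IOXY in presence of 5 μM (−)U50,488. Incubation 4–6 h at 4 °C in 50 mM Tris-HCl pH 7.4 with 10 mM NaCl, protease inhibitors and 1 μg/mL captopril.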
(Loss of bound radioactivity is the signal in a displacement assay; it reports binding, not function.)

For test [5], the target named is T1, Kappa-type opioid receptor. Kind of test: Displacement of [3H]U-69593 from Opioid receptor kappa 1 of guinea pig brain membranes (pretreated with BIT and FIT to block mu and delta sites). In a few lines: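 Guinea pig brain membranes pretreated with BIT and FIT, labelled with [3H]U69,593. Incubation 4–6 h at 25 °C in 50 mM Tris-HCl pH 7.4 with protease inhibitors and 1 μg/mL captopril. Nonspecific binding with 1 μM U69,593. 8–10 concentrations, twice.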

The next test addresses Mu-type opioid receptor (Rattus norvegicus, UniProt P33535). Kind of test: Displacement of [3H]DAMGO from Opioid receptor mu 1 of rat brain membranes. In kind it is cell membranes, Membrane. Summed up: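 Rat brain membranes labelled with [3H]DAMGO. Incubation 4 h at 25 °C in 50 mM Tris-HCl pH 7.4 with protease inhibitor cocktail. Nonspecific binding defined with 20 μM levallorphan. 8–10 test concentrations, run twice; IC50 and slope factor derived.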

The target of test [6] is T2, Delta-type opioid receptor (Rattus norvegicus, UniProt P33533). Kind of test: Displacement of [3H]DADLE from morphine-insensitive Opioid receptor delta 1 (presence of 50 nM morphine) of rat brain membranes. In kind it is cell membranes, Membrane. In a few lines:
(§5)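 Rat brain membranes pretreated with (+)-trans-[…], labelled with 2.0 nM [3H]DADLE, plus 50 nM morphine (δcx-2) or 300 nM DELT-II (δcx-1). Incubation 4–6 h at 25 °C in 10 mM Tris-HCl pH 7.4 with 100 mM NaCl, 3 mM MnCl2, 2 μM GTP, 5 mM 2-mercaptoethanol and protease inhibitors. 8–10 concentrations, twice.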

Test [7] concerns the target T2, Delta-type opioid receptor. Put plainly: Displacement of [3H]DADLE from morphine-sensitive Opioid receptor delta 1 (presence of 300 nM DELT-II) of rat brain membranes. Format: cell membranes, Membrane. Summed up:
as §5

Test [8] has as its target T2, Delta-type opioid receptor. Kind of test: Displacement of [3H]DADLE from Opioid receptor delta 1 of rat brain membranes (DAMGO quenching mu receptor). In kind it is cell membranes, Membrane. Summed up: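 Rat brain membranes labelled with [3H]DADLE. Incubation 3–4 h at 25 °C in 10 mM Tris-HCl pH 7.4 with 100 mM choline chloride, 3 mM MnCl2, 100 nM DAMGO (μ block) and protease inhibitors. Levallorphan 20 μM for nonspecific binding. 8–10 concentrations, duplicate runs.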

Test [9] in a line: Relative affinity for guinea pig kappa1 and rat delta receptors.
Test [10] concerns the target Opioid receptors; mu & delta (Homo sapiens) (UniProt P41143+P35372). Put plainly: IC50 selectivity for mu receptor of guinea pig Ileum (GPI) and delta receptor of delta opioid receptor of mouse vas deferens (MVD) smooth muscle preparation. Format: tissue-based. Summed up:
as §2

The target of test [11] is Opioid receptors; mu & delta (Rattus norvegicus) (UniProt P33533+P33535). Kind of test: Relative affinity for mu and delta receptors in rat brain membranes. In kind it is cell membranes.
Test [12] is filed under the species Mus musculus. The description is as §3. Format: functional, Muscle tissue. Summed up:
as §2

In test [13] the target is Delta-type opioid receptor (Mus musculus) (UniProt P32300). Kind of test: Displacement of DPDPE from Opioid receptor delta 1 of mouse vas deferens (MVD) smooth muscle. Summed up:
as §4

Test [14] is filed under the species Cavia porcellus. The test is described as §1. In kind it is functional, Muscle tissue. In a few lines:
as §2

Test [15] is filed under the species Mus musculus. Particulars: Muscle tissue.
For test [16], the species on record is Mus musculus. Described as §3. In kind it is functional, organism-based. The note with it: Muscle tissue. In a few lines:
as §2

Test [17] has as its target Mu-type opioid receptor (Mus musculus) (UniProt P42866). Kind of test: Compound was tested for antagonist activity against dOpioid receptor mu 1 on electrically stimulated guinea pig ileal longitudinal muscle myenteric plexus (GPI) using PL017as standard antagonist; e denotes 'the agonist effects precluded the determination of antagonist effects'. Format: functional. Particulars: Cavia porcellus; filed as agonist; target entry is the homologue from another species. Summed up:
(§6)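 Guinea pig ileum longitudinal muscle–myenteric plexus (male Hartley, 250–500 g) in oxygenated Krebs at 37 °C, 1 g tension; 0.1 Hz, 0.4-ms pulses, supramaximal voltage. Control PL-017 curve first; 1 μM compound 30 min, 30 min wash, cumulative PL-017 curve repeated. IC50 ratio = antagonized/unantagonized IC50; n ≥ 3.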

In test [18] the target is Delta-type opioid receptor (Mus musculus) (UniProt P32300). Put plainly: Compound was tested for antagonist activity against Opioid receptor delta 1 on mouse vas deferens (MVD) smooth muscle preparation using DPDPE as antagonist ligand; e denotes the agonist effects precluded the determination of antagonist effects. Format: functional. Particulars: filed as agonist. In a few lines:
as §4

The species entered for test [19] is Cavia porcellus. Kind of test: Binding affinity of compound was measured on electrically stimulated guinea pig ileal longitudinal muscle myenteric plexus (GPI) preparation using PL017 as standard antagonist. Format: functional. Particulars: Muscle tissue. In a few lines: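 Electrically stimulated guinea pig ileum longitudinal muscle–myenteric plexus (male Hartley, 250–500 g) in oxygenated Krebs at 37 °C, 1 g tension; 0.1 Hz, 0.4-ms pulses. Tissue preincubated 30 min with 1 μM compound, washed 30 min, then cumulative PL-017 curve repeated. Ke = [antagonist]/(IC50 ratio − 1); n ≥ 3.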

The target in test [20] is Mu-type opioid receptor (Mus musculus) (UniProt P42866). Kind of test: Compound was tested for antagonist activity against Opioid receptor mu 1 on electrically stimulated guinea pig ileal longitudinal muscle myenteric plexus (GPI) using PL017 as antagonist ligand. IC50 ratio = IC50(agonist)/IC50 (control). In kind it is functional. The note with it: Cavia porcellus; target entry is the homologue from another species. Summed up: as §6

Test [21] is described as follows: Selectivity for mu receptor of guinea pig Ileum (GPI) and delta receptor of delta opioid receptor of mouse vas deferens (MVD) smooth muscle preparation. In kind it is tissue-based.
In test [22] the target is Delta-type opioid receptor (Mus musculus) (UniProt P32300).

Molecules are shown by their SMILES.

T1 sequence (P41144 whole entry): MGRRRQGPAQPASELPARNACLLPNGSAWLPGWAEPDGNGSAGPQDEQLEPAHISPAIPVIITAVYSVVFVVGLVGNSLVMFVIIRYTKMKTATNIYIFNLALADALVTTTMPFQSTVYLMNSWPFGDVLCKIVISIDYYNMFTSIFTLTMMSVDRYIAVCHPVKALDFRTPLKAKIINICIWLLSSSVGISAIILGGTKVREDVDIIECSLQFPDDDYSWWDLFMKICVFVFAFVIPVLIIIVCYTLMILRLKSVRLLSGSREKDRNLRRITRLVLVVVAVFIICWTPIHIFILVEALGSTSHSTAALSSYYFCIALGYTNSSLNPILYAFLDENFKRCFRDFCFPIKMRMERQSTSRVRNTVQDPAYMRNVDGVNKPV
Sequence of Delta-type opioid receptor (Mus musculus) (P32300 whole entry): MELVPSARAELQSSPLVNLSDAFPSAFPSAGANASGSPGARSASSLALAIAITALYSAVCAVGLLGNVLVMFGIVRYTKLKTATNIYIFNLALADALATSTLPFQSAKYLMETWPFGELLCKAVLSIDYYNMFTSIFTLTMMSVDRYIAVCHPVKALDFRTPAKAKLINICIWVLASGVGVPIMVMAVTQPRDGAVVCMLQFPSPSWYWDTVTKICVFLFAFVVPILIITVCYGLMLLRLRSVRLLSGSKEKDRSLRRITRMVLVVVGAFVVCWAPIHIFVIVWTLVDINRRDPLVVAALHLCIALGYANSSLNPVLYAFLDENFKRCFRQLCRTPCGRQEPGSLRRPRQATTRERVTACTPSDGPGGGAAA
Sequence of Mu-type opioid receptor (P33535 whole entry): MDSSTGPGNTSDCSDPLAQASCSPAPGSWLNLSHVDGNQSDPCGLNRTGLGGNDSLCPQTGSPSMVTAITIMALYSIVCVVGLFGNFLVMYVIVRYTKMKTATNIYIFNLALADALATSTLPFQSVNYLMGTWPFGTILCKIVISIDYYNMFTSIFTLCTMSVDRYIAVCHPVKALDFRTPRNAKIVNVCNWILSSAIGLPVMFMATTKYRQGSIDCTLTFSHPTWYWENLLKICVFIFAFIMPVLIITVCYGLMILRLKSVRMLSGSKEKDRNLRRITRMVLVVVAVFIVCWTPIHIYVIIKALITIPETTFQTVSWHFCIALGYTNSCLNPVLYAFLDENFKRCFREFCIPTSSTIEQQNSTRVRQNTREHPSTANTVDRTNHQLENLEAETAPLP
Sequence of Opioid receptors; mu & delta (Rattus norvegicus) (P33533 whole entry, looked up): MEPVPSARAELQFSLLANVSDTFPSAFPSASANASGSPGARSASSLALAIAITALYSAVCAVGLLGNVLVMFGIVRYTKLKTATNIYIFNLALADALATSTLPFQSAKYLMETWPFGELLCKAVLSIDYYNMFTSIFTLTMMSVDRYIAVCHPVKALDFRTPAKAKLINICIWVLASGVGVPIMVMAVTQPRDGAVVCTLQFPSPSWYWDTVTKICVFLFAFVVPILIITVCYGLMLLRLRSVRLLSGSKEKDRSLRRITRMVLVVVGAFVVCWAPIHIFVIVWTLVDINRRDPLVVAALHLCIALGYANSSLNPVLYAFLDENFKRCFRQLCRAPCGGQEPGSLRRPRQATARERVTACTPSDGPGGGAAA
Sequence of Opioid receptors; mu & delta (Rattus norvegicus) (P33535 whole entry, looked up): as the sequence (P33535 whole entry) above
T2 sequence (P33533 whole entry): as the sequence (P33533 whole entry, looked up) above
Sequence of Mu-type opioid receptor (Mus musculus) (P42866 whole entry): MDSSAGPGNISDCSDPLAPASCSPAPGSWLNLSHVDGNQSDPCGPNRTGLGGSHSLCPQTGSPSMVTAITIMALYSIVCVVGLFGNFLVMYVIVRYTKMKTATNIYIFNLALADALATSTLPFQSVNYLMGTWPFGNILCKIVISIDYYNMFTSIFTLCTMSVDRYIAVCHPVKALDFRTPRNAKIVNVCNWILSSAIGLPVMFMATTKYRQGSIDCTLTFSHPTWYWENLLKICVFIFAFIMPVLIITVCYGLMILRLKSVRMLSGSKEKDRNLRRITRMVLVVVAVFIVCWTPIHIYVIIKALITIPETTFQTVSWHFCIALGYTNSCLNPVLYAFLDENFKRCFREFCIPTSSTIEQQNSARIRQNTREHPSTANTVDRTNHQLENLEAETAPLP
Sequence of Opioid receptors; mu & delta (Homo sapiens) (P35372 whole entry, looked up): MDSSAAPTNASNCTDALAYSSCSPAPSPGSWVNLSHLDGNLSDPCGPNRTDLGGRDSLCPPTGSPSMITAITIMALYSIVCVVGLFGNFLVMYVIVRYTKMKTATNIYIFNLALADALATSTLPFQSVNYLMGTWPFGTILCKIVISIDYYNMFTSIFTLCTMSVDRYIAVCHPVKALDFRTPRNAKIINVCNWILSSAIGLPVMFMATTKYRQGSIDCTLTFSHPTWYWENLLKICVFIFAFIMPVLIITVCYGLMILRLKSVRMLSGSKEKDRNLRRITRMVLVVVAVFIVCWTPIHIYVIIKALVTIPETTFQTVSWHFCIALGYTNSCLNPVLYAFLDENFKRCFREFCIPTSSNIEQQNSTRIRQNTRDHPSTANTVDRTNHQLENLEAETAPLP
Sequence of Opioid receptors; mu & delta (Homo sapiens) (P41143 whole entry, looked up): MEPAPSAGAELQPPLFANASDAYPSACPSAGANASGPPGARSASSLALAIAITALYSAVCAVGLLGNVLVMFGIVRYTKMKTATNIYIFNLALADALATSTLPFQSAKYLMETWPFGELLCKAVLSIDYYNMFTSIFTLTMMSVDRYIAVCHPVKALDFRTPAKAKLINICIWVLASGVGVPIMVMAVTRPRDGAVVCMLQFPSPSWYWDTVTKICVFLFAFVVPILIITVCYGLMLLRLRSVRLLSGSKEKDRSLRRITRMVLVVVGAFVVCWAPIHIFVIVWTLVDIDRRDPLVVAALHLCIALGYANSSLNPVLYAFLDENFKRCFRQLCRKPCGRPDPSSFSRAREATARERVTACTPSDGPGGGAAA
Sequence of Delta-type opioid receptor (Mus musculus, UniProt P32300) (P32300 whole entry): as the sequence (P32300 whole entry) above

Broadly, the IC50 is the concentration that gives 50% inhibition. A low value points to higher potency. A word on the Ki: it is the dissociation constant of the complex between target and ligand, obtained from inhibition or displacement. Regarding `Oc1ccc2c3c1OC1c4[nH]c5cc(Oc6ccccc6)ccc5c4C[C@@]4(O)[C@@H](C2)N(CC2CC2)CC[C@]314` (stereo partly specified), the figures for the 50% inhibitory concentration (IC50) (in the test filed under Cavia porcellus [1]; in test [2]) were 2.3 µM and 3 µM, respectively. Also, the Ke in [3] was 4.6 nM. The Ki in [4] amounted to 0.175 µM; in [5] it was 0.236 µM; at Mu-type opioid receptor it was 0.235 µM; in test [6], 0.0049 µM; in test [7] it was 0.0894 µM; in test [8], 0.0064 µM. The Selectivity ratio in test [9] turned out to be 37; in test [10], 0.8; in [11], 37.
Consider `Oc1ccc2c3c1OC1c4[nH]c5cc(OCc6ccccc6)ccc5c4C[C@@]4(O)[C@@H](C2)N(CC2CC2)CC[C@]314` (stereo partly specified), for which the Max response is on record as 25% in the test filed under Mus musculus [12] and 0% in the test filed under Cavia porcellus [14]. The Ki came to 0.461 µM in [4]; 0.47 µM in test [5]; 0.676 µM on Mu-type opioid receptor; 0.0063 µM in [6]; 0.201 µM in test [7]; 0.0067 µM in test [8]. Moreover, the Ratio in test [13] is 260. Also, the Selectivity ratio in test [9] was 70; in test [11], 101. The Ke in the test listed under Mus musculus [15] worked out at 3.9 nM.
With `Oc1ccc2c3c1OC1c4[nH]c5ccc(/C=C/c6ccccn6)cc5c4C[C@@]4(O)[C@@H](C2)N(CC2CC2)CC[C@]314` (stereo partly specified), the 50% inhibitory concentration (IC50) in the test listed under Cavia porcellus [1] was found to be 2.6 µM; in the test listed under Mus musculus [16], 0.22 µM. Moreover, the Ratio entry in test [17] and in test [18] was “Agonist” each time. The inhibition constant (Ki) was found to be 0.0214 µM in [4]; 0.0201 µM in test [5]; 0.076 µM on Mu-type opioid receptor; 0.004 µM in test [6]; 0.0174 µM in [7]; 0.0037 µM in [8]. In addition, the Selectivity ratio in [9] is 5; in test [10], 12; in test [11] it was 21.
As for `Oc1ccc2c3c1OC1c4[nH]c5c(-c6ccccc6)cccc5c4C[C@@]4(O)[C@@H](C2)N(CC2CC2)CC[C@]314` (stereo partly specified), the Ke in the test listed under Cavia porcellus [19] was determined as 310 nM; in test [22], 1.8 nM. Besides, the Max response is on record as 35% in the test listed under Mus musculus [12] and 37% in the test filed under Cavia porcellus [14]. In addition, the Ratio in [20] was found to be 4.2. Further, the Ki in [4] came to 0.0899 µM; in test [5] it was 0.312 µM; at Mu-type opioid receptor it was 0.124 µM; in [6], 0.00046 µM; in test [7] it was 0.0514 µM; in test [8], 0.0021 µM. In addition, the Selectivity ratio in test [9] turned out to be 149; in test [11] it was 59; in test [21] it was 172.
